Assay outcomes: PubChem, several laboratories
NR2E3 ag-1 – activates human NR2E3 receptor | Q9Y5X4 | CHO-S Gal4-NCOR/VP16-NR2E3 two-hybrid, luciferase | inhibition of corepressor binding, % at 3.98 µM | 360,000 compounds, 0.35% hits | AID 602229;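 active means inhibition above the mean of all tested compounds plus 3 SD, cut at about 70% in these data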;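 further: 0% = DMSO with NR2E3 transfected cells and 100% = cells lacking NR2E3 construct; higher means lower luciferase signal from less NR2E3 corepressor binding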
Target sequence (Q9Y5X4 whole entry, looked up, the tested form may be a part): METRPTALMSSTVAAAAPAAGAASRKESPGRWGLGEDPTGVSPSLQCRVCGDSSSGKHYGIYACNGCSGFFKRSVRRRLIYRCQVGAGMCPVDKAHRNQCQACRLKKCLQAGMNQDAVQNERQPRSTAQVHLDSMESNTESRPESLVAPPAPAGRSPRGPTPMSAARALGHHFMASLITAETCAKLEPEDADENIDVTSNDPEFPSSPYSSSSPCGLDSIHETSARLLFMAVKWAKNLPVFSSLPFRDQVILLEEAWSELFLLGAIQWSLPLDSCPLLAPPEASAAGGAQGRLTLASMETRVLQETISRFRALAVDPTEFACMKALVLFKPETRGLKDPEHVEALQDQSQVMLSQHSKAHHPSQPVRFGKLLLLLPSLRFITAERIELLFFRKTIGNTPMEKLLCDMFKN
Jurkat NFkB inh – inhibitors of the PMA/ionomycin-induced NF-kB reporter in Jurkat cells. PMA/ionomycin-induced NF-kB luciferase reporter, luminescence. inhibition, % at 4 µM. 330,000 compounds, 0.53% hits; in the data active means inhibition above about 50%
miR122 inh – blocks miR-122 activity in Huh7 sensor cells | activation (reporter increase), % at 12.5 µM | 340,000 compounds, 0.3% hits | AID 602342 | Huh7 miR-122 Renilla luciferase sensor, 48 h; neutral wells = 0, positive control = 100;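 active means mean replicate activation score at least 90 and every replicate individually at or above 90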;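 further: higher luciferase means less miR-122 activity so hits act as miR-122 inhibitors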
697 NFkB inh – lowers PMA/ionomycin-induced NF-kB signal in 697 B cells; AID 435022; 697 B-cell NF-kB luciferase reporter, 16 h; 330,000 compounds, 0.33% hits; inhibition, % at 4 µM; in the data active means inhibition above about 35%
FGF22 binding – FGF22 (human) thermal shift binding. recombinant FGF22 thermal shift, SYPRO orange fluorescence; percent of sucrose octasulfate shift, DMSO zero. AID 651658. activity (Tm shift, normalised), % at 9.99 µM. 340,000 compounds, 1.5% hits. Q9HCT0;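 active means mean Tm shift, scaled 0 neutral to 100 positive control, at about 1.3% or above, every replicate too, limit read from the data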
NR2E3 ag-2 – agonists of human nuclear receptor NR2E3; inhibition of corepressor binding, % at 4.78 µM; GST-NR2E3/biotin-RetCOR TR-FRET, 1536-well; Q9Y5X4; AID 2300; 320,000 compounds, 0.12% hits;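 active means percent inhibition above the cutoff of mean plus 3 SD of all tested compounds, set per screening campaign, cut at about 20% in these data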;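 further: 0% = DMSO wells and 100% = biotin wells as full block of FRET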
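Material – GST-tagged NR2E3 plus biotinylated RetCOR corepressor · Quantity – NR2E3 fusion 1.35 nM · Times – 5 h incubation at 4 °C · Medium – pH 7.5 Tris-based buffer · Technique – TR-FRET, Eu(K)-anti-GST donor, streptavidin-D2 acceptor, ex 340, em 617/671 nm · Benchmarks – high control biotin, low control 0.6% DMSO · Format – 1536-well plates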
697 NFkB conf – lowers PMA/ionomycin-induced NF-kB signal in 697 B cells; shares compounds with 697 NFkB inh; 2,000 compounds, 35% hits; inhibition, % at 4 µM; 697 B-cell NF-kB luciferase, 16 h; in the data active means inhibition mostly above about 28%, no sharp cut-off; inactive means mostly below about 22%
* = called active by the depositor; i = inactive; · = no result shown; [ ] = dose if it differs, or a comment. Hits are enriched below; roughly 2.2% of the tested compounds scored in any of these assays.

SMILES	NR2E3 ag-1	Jurkat NFkB inh	miR122 inh	697 NFkB inh	FGF22 binding	NR2E3 ag-2	697 NFkB conf
COc1ccc(C(=O)Nc2ccccc2C(=O)NCc2ccco2)cc1OC	2.1	13.4	-13.4	37.1*	·	-0.9	31.2*
CN1c2ccccc2C(C)(C)C12CC(c1ccc(S(=O)(=O)N3CCCCC3)cc1)=NO2 (centres undefined)	-12.9	-53.5	-1.8	i	-0.3	1.7	i
N#Cc1ccc(-c2ccc3c(c2)[C@H]2[C@H](CCN2C(=O)CN2CCOCC2)[C@H](CO)N3)cc1	·	·	-5.8[16.7 µM]	·	-0.3	·	·
Cc1ccc(C(=O)C[n+]2cc(-c3ccc(C)cc3)n3c2CCCCC3)cc1	2.9	46.2	-26.3	80.5*	·	1.8	54.2*
C[C@@H]1CCCCO[C@H](CN(C)CC2CCCCC2)[C@H](C)CN([C@@H](C)CO)C(=O)c2cc(NS(=O)(=O)c3ccc(Cl)cc3)ccc2O1	·	·	-25.5[16.7 µM]	·	-0.2	·	·
CC1CCN(CCCNC(=O)COc2cc(=O)n(C)c3ccccc23)CC1	-7.0	3.8	-5.4	36.5*	·	2.8	22.8*
CCN(CC)S(=O)(=O)c1ccc(C2=NOC3(C2)N(C)c2ccccc2C3(C)C)cc1 (centres undefined)	-10.1	-72.2	-4.4	-483.5	-0.2	2.7	i
C[C@H](CO)N1C[C@H](C)[C@H](CN(C)S(C)(=O)=O)Oc2ccc(NC(=O)NC3CCCCC3)cc2CC1=O	·	·	-1.3[16.7 µM]	·	-0.3	·	·
CCOC(=O)C1CCN(C/C=C/c2ccccc2OC)CC1	-8.9	0.9	-5.3	37.6*	·	3.2	-1.7
Cc1noc(C)c1NC(=O)N(C)C[C@H]1Oc2ccc(NS(=O)(=O)c3ccc(Cl)cc3)cc2CC(=O)N([C@H](C)CO)C[C@H]1C	·	·	-1.1[16.7 µM]	·	-0.3	·	·
C[C@@H]1CN([C@H](C)CO)C(=O)c2cccc(NC(=O)C3CC3)c2O[C@@H]1CN(C)Cc1ccncc1	·	·	1.7[16.7 µM]	·	-0.2	·	·
CC(C)CSc1nnc2c(n1)[nH]c1ccccc12	-126.4	-128.1	·	-310.9	·	1.5	-197.3
C[C@H]1CN([C@@H](C)CO)C(=O)c2cc(NC(=O)C3CC3)ccc2O[C@@H]1CN(C)S(C)(=O)=O	·	·	7.0[16.7 µM]	·	-1.0	·	·
Cc1nc(Nc2c(Cl)cccc2Cl)sc1C(=O)Nc1ccccc1	2.0	6.2	·	37.0*	0.1	4.5	36.2*
CCOC(=O)C1(CCCc2ccccc2)CCN(C(=O)COC)CC1	5.2	-0.5	8.7	-13.2	0.1	-2.2	·
CC(=O)N(C)C[C@@H]1Oc2cc(C#Cc3ccccn3)ccc2S(=O)(=O)N([C@H](C)CO)C[C@@H]1C	·	·	-6.0[16.7 µM]	·	-0.1	·	·
COc1ccc(C(=O)N2C[C@@H]3[C@H](c4ccccc42)[C@H](CO)N3C(=O)c2cccc(F)c2)cc1	·	·	-12.2[16.7 µM]	·	0.6	·	·
CO[C@@H]1CN(C)C(=O)c2ccc(NC(C)=O)cc2OC[C@@H](C)N(CCC(F)(F)F)C[C@@H]1C	·	·	·	·	0.0	·	·
COc1ccc(OC)c(NC(=O)c2[nH]c(C)c(C(C)=O)c2C)c1	-18.8	-2.7	28.7	35.9*	·	-2.0	33.5*
Cn1nc(C(=O)NC2CCCN(Cc3ccccc3F)C2)c2ccccc2c1=O (centres undefined)	-11.6	3.7	·	-31.4	0.8	0.2	·
Cc1ncc(S(=O)(=O)c2ccc(Cl)cc2)c(-c2ccccc2)n1	-9.2	2.8	-5.6	39.7*	·	-1.3	7.8
O=C(O)COc1ccc(-c2nccc(-c3ccccn3)n2)cc1	-3.0	6.0	-2.7	51.6*	0.5	0.0	56.5*
O=C(c1cc2c(=O)n3ccccc3nc2s1)N1CCN(Cc2ccccc2)CC1	-12.2	-0.4	·	-2.2	0.1	3.8	·
CCn1c(=O)cc(OCC(=O)Nc2ccc(OC)c(OC)c2)c2ccccc21	-14.4	6.6	·	35.8*	43.4*	0.2	37.4*
CO[C@H]1CN(C)C(=O)c2ccc(NC(=O)C3CC3)cc2OC[C@@H](C)N(CCc2ccccc2)C[C@@H]1C	·	·	12.7[16.7 µM]	·	-0.5	·	·
C[C@@H]1CCCCO[C@H](CN(C)Cc2ccccc2)[C@H](C)CN([C@@H](C)CO)C(=O)c2cc(NS(=O)(=O)c3ccc(Cl)cc3)ccc2O1	·	·	-11.4[16.7 µM]	·	·	·	·
